ChEMBL document CHEMBL4680371, “Design and Structure-Activity Relationship of a Potent Furin Inhibitor Derived from Influenza Hemagglutinin” (ACS Med Chem Lett, 2021)
Where a SMILES comes first, the peptide text is derived from it. [ ]: non-standard residue; d: D form. Abu = CC[C@H](N)C(=O)O

Biological target: Furin (Homo sapiens, UniProt P09958)
Assay: Inhibition of recombinant soluble human furin using pyroGlu-Arg-Thr-Lys-Arg-methyl-coumaryl-7-amide as substrate measured after 1 hr
Outline: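 Soluble human recombinant furin was tested in a competitive kinetic assay. Ki is reported as the mean ± SD of at least two independent experiments.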

Furin, sequence (P09958 whole entry): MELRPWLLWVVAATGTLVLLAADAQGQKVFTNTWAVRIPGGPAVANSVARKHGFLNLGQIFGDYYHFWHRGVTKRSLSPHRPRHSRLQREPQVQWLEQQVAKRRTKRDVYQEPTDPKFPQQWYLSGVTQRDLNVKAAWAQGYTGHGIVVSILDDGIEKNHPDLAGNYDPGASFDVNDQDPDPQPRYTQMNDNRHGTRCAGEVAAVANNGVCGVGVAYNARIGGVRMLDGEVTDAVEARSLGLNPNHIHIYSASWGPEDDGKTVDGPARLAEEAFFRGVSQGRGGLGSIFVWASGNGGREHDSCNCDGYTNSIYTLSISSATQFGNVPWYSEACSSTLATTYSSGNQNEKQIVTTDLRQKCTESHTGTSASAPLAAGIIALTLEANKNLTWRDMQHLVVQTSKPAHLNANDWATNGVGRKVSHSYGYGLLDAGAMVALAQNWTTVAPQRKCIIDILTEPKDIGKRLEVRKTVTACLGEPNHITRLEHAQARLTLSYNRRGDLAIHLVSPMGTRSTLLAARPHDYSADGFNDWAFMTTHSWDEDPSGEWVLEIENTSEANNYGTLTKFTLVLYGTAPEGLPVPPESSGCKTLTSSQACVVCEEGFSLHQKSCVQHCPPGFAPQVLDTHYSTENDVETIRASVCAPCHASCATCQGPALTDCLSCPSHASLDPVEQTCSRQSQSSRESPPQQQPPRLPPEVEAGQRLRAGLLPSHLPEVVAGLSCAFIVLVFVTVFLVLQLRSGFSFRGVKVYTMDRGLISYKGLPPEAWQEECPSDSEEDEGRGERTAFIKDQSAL

| SMILES | Ki [nM] |
| --- | --- |
| CC(=O)N[C@@H](Cc1c[nH]cn1)C(=O)N[C@@H](C)C(=O)N[C@@H](CCCNC(=N)N)C(=O)N[C@@H](CCCNC(=N)N)C(=O)N[C@@H](CCCNC(=N)N)C(=O)N[C@@H](CCCCN)C(=O)N[C@@H](CCCCN)C(=O)N[C@@H](CCCNC(=N)N)C(=O)N[C@H](C(N)=O)[C@@H](C)O | 12 |
| CC(=O)N[C@H](CO)C(=O)N[C@@H](C)C(=O)N[C@@H](CCCNC(=N)N)C(=O)N[C@@H](CCCNC(=N)N)C(=O)N[C@@H](CCCNC(=N)N)C(=O)N[C@@H](CCCCN)C(=O)N[C@@H](CCCCN)C(=O)N[C@@H](CCCNC(=N)N)C(=O)N[C@H](C(N)=O)[C@@H](C)O | 11 |
| CC[C@H](C)[C@H](NC(=O)[C@H](CCCNC(=N)N)NC(=O)[C@H](C)NC(=O)CNC(C)=O)C(=O)N[C@@H](CCCNC(=N)N)C(=O)N[C@@H](CCCCN)C(=O)N[C@@H](CCCCN)C(=O)N[C@@H](CCCNC(=N)N)C(=O)N[C@H](C(N)=O)[C@@H](C)O (Ac-GARIRKKRT-NH2) | 9 |
| CC(=O)N1CCC[C@@H]1C(=O)N[C@@H](C)C(=O)N[C@@H](CCCNC(=N)N)C(=O)N[C@@H](CCCNC(=N)N)C(=O)N[C@@H](CCCNC(=N)N)C(=O)N[C@@H](CCCCN)C(=O)N[C@@H](CCCCN)C(=O)N[C@@H](CCCNC(=N)N)C(=O)N[C@H](C(N)=O)[C@@H](C)O | 13 |
| CC(=O)N1CCC[C@H]1C(=O)N[C@@H](C)C(=O)N[C@@H](CCCNC(=N)N)C(=O)N[C@@H](CCCNC(=N)N)C(=O)N[C@@H](CCCNC(=N)N)C(=O)N[C@@H](CCCCN)C(=O)N[C@@H](CCCCN)C(=O)N[C@@H](CCCNC(=N)N)C(=O)N[C@H](C(N)=O)[C@@H](C)O | 10 |
| CC[C@H](NC(=O)[C@H](CCCNC(=N)N)NC(=O)[C@H](C)NC(=O)[C@H](CCCNC(=N)N)NC(C)=O)C(=O)N[C@@H](CCCNC(=N)N)C(=O)N[C@@H](CCCCN)C(=O)N[C@@H](CCCCN)C(=O)N[C@@H](CCCNC(=N)N)C(=O)N[C@H](C(N)=O)[C@@H](C)O | 11 |
| CC(=O)N[C@@H](CCCNC(=N)N)C(=O)N[C@@H](CCC(=O)O)C(=O)N[C@@H](CCCNC(=N)N)C(=O)N[C@@H](CCCNC(=N)N)C(=O)N[C@@H](CCCNC(=N)N)C(=O)N[C@@H](CCCCN)C(=O)N[C@@H](CCCCN)C(=O)N[C@@H](CCCNC(=N)N)C(=O)N[C@H](C(N)=O)[C@@H](C)O | 24 |
| CC[C@H](NC(=O)[C@H](CCCNC(=N)N)NC(=O)[C@H](C)NC(=O)[C@H](CO)NC(C)=O)C(=O)N[C@@H](CCCNC(=N)N)C(=O)N[C@@H](CCCCN)C(=O)N[C@@H](CCCCN)C(=O)N[C@@H](CCCNC(=N)N)C(=O)N[C@H](C(N)=O)[C@@H](C)O | 11 |
| CC[C@H](NC(=O)[C@H](CCCNC(=N)N)NC(=O)[C@H](C)NC(=O)CNC(C)=O)C(=O)N[C@@H](CCCNC(=N)N)C(=O)N[C@@H](CCCCN)C(=O)N[C@@H](CCCCN)C(=O)N[C@@H](CCCNC(=N)N)C(=O)N[C@H](C(N)=O)[C@@H](C)O (Ac-GAR[Abu]RKKRT-NH2) | 10 |
| CC(=O)N[C@@H](CCCNC(=N)N)C(=O)N[C@@H](Cc1ccc(O)cc1)C(=O)N[C@@H](CCCNC(=N)N)C(=O)N[C@@H](CCCNC(=N)N)C(=O)N[C@@H](CCCNC(=N)N)C(=O)N[C@@H](CCCCN)C(=O)N[C@@H](CCCCN)C(=O)N[C@@H](CCCNC(=N)N)C(=O)N[C@H](C(N)=O)[C@@H](C)O | 24 |
| CC(=O)N[C@@H](CCCNC(=N)N)C(=O)N[C@@H](C)C(=O)N[C@@H](CCCNC(=N)N)C(=O)N[C@@H](CCC(=O)O)C(=O)N[C@@H](CCCNC(=N)N)C(=O)N[C@@H](CCCCN)C(=O)N[C@@H](CCCCN)C(=O)N[C@@H](CCCNC(=N)N)C(=O)N[C@H](C(N)=O)[C@@H](C)O | 55 |
| CC(=O)N[C@@H](C)C(=O)N[C@@H](C)C(=O)N[C@@H](CCCNC(=N)N)C(=O)N[C@@H](CCCNC(=N)N)C(=O)N[C@@H](CCCNC(=N)N)C(=O)N[C@@H](CCCCN)C(=O)N[C@@H](CCCCN)C(=O)N[C@@H](CCCNC(=N)N)C(=O)N[C@H](C(N)=O)[C@@H](C)O | 11 |
| CC(=O)N[C@@H](CCCNC(=N)N)C(=O)N[C@@H](CC(C)C)C(=O)N[C@@H](CCCNC(=N)N)C(=O)N[C@@H](CCCNC(=N)N)C(=O)N[C@@H](CCCNC(=N)N)C(=O)N[C@@H](CCCCN)C(=O)N[C@@H](CCCCN)C(=O)N[C@@H](CCCNC(=N)N)C(=O)N[C@H](C(N)=O)[C@@H](C)O | 23 |
| CC(=O)N[C@@H](CCCNC(=N)N)C(=O)N[C@@H](C)C(=O)N[C@@H](CCCNC(=N)N)C(=O)NC(C)(C)C(=O)N[C@@H](CCCNC(=N)N)C(=O)N[C@@H](CCCCN)C(=O)N[C@@H](CCCCN)C(=O)N[C@@H](CCCNC(=N)N)C(=O)N[C@H](C(N)=O)[C@@H](C)O | 34 |
| CC(=O)N[C@@H](CCCNC(=N)N)C(=O)N[C@@H](C)C(=O)N[C@H](C(=O)N[C@@H](CCCNC(=N)N)C(=O)N[C@@H](CCCNC(=N)N)C(=O)N[C@@H](CCCCN)C(=O)N[C@@H](CCCCN)C(=O)N[C@@H](CCCNC(=N)N)C(=O)N[C@H](C(N)=O)[C@@H](C)O)C(C)C | 21 |
| CC[C@H](C)[C@H](NC(=O)[C@H](CCCNC(=N)N)NC(=O)[C@H](C)NC(=O)[C@H](CCC(N)=O)NC(C)=O)C(=O)N[C@@H](CCCNC(=N)N)C(=O)N[C@@H](CCCCN)C(=O)N[C@@H](CCCCN)C(=O)N[C@@H](CCCNC(=N)N)C(=O)N[C@H](C(N)=O)[C@@H](C)O (Ac-QARIRKKRT-NH2) | 9 |
| CC(=O)N[C@@H](CCCNC(=N)N)C(=O)N[C@@H](C)C(=O)N[C@@H](CCCNC(=N)N)C(=O)NCC(=O)N[C@@H](CCCNC(=N)N)C(=O)N[C@@H](CCCCN)C(=O)N[C@@H](CCCCN)C(=O)N[C@@H](CCCNC(=N)N)C(=O)N[C@H](C(N)=O)[C@@H](C)O | 36 |
| CC(=O)N[C@@H](CCCNC(=N)N)C(=O)N[C@@H](C)C(=O)N[C@@H](CC(N)=O)C(=O)N[C@@H](CCCNC(=N)N)C(=O)N[C@@H](CCCNC(=N)N)C(=O)N[C@@H](CCCCN)C(=O)N[C@@H](CCCCN)C(=O)N[C@@H](CCCNC(=N)N)C(=O)N[C@H](C(N)=O)[C@@H](C)O | 27 |
| CC(=O)N[C@@H](CO)C(=O)N[C@@H](C)C(=O)N[C@@H](CCCNC(=N)N)C(=O)N[C@@H](CCCNC(=N)N)C(=O)N[C@@H](CCCNC(=N)N)C(=O)N[C@@H](CCCCN)C(=O)N[C@@H](CCCCN)C(=O)N[C@@H](CCCNC(=N)N)C(=O)N[C@H](C(N)=O)[C@@H](C)O | 11 |
| CC[C@H](C)[C@H](NC(C)=O)C(=O)N[C@@H](C)C(=O)N[C@@H](CCCNC(=N)N)C(=O)N[C@@H](CCCNC(=N)N)C(=O)N[C@@H](CCCNC(=N)N)C(=O)N[C@@H](CCCCN)C(=O)N[C@@H](CCCCN)C(=O)N[C@@H](CCCNC(=N)N)C(=O)N[C@H](C(N)=O)[C@@H](C)O | 11 |
| CC(=O)N[C@@H](CCCNC(=N)N)C(=O)N[C@@H](C)C(=O)N[C@@H](CCCNC(=N)N)C(=O)N[C@@H](CC(C)C)C(=O)N[C@@H](CCCNC(=N)N)C(=O)N[C@@H](CCCCN)C(=O)N[C@@H](CCCCN)C(=O)N[C@@H](CCCNC(=N)N)C(=O)N[C@H](C(N)=O)[C@@H](C)O | 11 |
| CC(=O)N[C@@H](CCCNC(=N)N)C(=O)N[C@@H](C)C(=O)N[C@@H](CCCNC(=N)N)C(=O)N[C@H](C(=O)N[C@@H](CCCNC(=N)N)C(=O)N[C@@H](CCCCN)C(=O)N[C@@H](CCCCN)C(=O)N[C@@H](CCCNC(=N)N)C(=O)N[C@H](C(N)=O)[C@@H](C)O)[C@@H](C)O | 8 |
| CC(=O)N[C@@H](CCCNC(=N)N)C(=O)N[C@@H](C)C(=O)N[C@@H](CCCCN)C(=O)N[C@@H](CCCNC(=N)N)C(=O)N[C@@H](CCCNC(=N)N)C(=O)N[C@@H](CCCCN)C(=O)N[C@@H](CCCCN)C(=O)N[C@@H](CCCNC(=N)N)C(=O)N[C@H](C(N)=O)[C@@H](C)O | 15 |
